Measured values: ChEMBL document CHEMBL1140939, “A series of 2,4-disubstituted quinolines as a new class of allosteric enhancers of the adenosine A3 receptor” (J Med Chem, 2009)

Tests used:
[1] = molecular target: T1, Adenosine receptor A1 (Homo sapiens) (UniProt P30542); assay: Displacement of [125I]AB-MECA from human adenosine A1 receptor expressed in CHO cells at 10 uM; format: cell-based
T1 sequence (whole entry): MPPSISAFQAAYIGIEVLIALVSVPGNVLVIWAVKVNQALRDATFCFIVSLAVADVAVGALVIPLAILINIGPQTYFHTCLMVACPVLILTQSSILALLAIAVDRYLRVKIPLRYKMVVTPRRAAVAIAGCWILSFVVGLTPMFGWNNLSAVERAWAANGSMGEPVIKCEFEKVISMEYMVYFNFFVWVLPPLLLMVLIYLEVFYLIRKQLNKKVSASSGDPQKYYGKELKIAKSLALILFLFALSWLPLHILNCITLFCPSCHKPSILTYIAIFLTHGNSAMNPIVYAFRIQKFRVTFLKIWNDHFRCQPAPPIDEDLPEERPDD
How it was run: (§1)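 Equilibrium binding on CHO membranes with human A1 (20 µg protein, 60 min) or A3 (10 µg, 120 min) at 25 °C. Buffer 50 mM Tris-HCl pH 8.0, 10 mM MgCl2, 1 mM EDTA, 0.01% CHAPS. Test ligand 10 µM with ~0.1 nM 125I-AB-MECA. Nonspecific binding with 10 µM DPCPX (A1) or 100 µM R-PIA (A3). Filtration, then γ-counting.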

[2] = molecular target: T2, Adenosine receptor A3 (Homo sapiens) (UniProt P0DMS8); assay: Displacement of [125I]AB-MECA from human adenosine A3 receptor expressed in CHO cells at 10 uM; format: cell-based; how it was run: as §1
T2 sequence (whole entry): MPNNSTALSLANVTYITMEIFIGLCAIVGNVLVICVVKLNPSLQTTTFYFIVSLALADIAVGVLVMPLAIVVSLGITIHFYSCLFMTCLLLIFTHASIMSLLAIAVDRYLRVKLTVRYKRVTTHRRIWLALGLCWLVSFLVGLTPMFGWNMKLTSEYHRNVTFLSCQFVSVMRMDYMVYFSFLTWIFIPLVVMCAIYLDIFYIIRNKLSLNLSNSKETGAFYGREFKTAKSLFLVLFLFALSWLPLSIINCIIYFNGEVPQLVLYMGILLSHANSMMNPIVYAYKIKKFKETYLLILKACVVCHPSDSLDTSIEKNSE

[3] = molecular target: Adenosine receptor A2a (Homo sapiens) (UniProt P29274); assay: Displacement of [3H]ZM241385 from human adenosine A2A receptor expressed in HEK293 cells at 10 uM; format: cell-based
Sequence of Adenosine receptor A2a (Homo sapiens) (P29274 whole entry): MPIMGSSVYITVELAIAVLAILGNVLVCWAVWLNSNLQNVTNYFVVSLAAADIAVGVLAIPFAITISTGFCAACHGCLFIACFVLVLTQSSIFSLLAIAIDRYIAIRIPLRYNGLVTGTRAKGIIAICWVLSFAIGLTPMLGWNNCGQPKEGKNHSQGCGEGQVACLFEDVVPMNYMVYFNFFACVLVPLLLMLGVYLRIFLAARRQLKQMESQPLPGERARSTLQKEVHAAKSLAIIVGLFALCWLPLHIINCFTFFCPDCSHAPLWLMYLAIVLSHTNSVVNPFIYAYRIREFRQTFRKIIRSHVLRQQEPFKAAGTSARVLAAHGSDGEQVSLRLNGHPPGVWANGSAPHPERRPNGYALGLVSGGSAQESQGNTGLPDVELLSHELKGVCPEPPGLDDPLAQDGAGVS
How it was run: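 HEK293 membranes with human A2A (30 µg protein) incubated 120 min at 25 °C in 50 mM Tris-HCl pH 7.4 with ~1.7 nM [3H]ZM241385 and 10 µM test ligand. Nonspecific binding defined by 100 µM CGS 21680. Filtration, then liquid scintillation counting.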

[4] = molecular target: T3, Adenosine receptor A2b (Homo sapiens) (UniProt P29275); assay: Displacement of [3H]MRS1754 from human adenosine A2B receptor expressed in CHO cells at 10 uM; format: cell-based
T3 sequence (whole entry): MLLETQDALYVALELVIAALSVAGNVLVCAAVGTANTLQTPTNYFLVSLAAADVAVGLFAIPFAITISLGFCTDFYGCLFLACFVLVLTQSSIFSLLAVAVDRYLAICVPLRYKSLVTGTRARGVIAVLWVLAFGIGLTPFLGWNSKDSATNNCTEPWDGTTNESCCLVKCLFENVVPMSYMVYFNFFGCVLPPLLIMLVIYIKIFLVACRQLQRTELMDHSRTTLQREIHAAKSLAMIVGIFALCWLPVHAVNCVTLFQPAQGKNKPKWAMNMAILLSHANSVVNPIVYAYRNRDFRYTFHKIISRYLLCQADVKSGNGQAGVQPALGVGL
How it was run: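 CHO membranes expressing human A2B (20 µg protein) with ~1.2 nM [3H]MRS1754 and 10 µM test ligand, 60 min at 25 °C, in 50 mM Tris-HCl pH 7.4 with 0.1% CHAPS. Nonspecific binding with 1 mM NECA. Filtration, then scintillation counting.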

[5] = molecular target: T1, Adenosine receptor A1 (Homo sapiens); assay: Binding affinity to human adenosine A1 receptor expressed in CHO cells assessed as enhancement of DPCPX-induced displacement of [125I]AB-MECA from receptor at 10 uM after 90 mins relative to control; format: cell-based
How it was run: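 CHO membranes expressing human A1 (20 µg) or A3 (10 µg) preincubated with ~0.1 nM 125I-AB-MECA at 25 °C, 60 min (A1) or 120 min (A3), in 50 mM Tris-HCl pH 8.0, 10 mM MgCl2, 1 mM EDTA, 0.01% CHAPS. Dissociation started with 10 µM DPCPX (A1) or 10 µM Cl-IB-MECA (A3), with or without modulator. Bound ligand read at 90 min (A1) or 120 min (A3); control = 100%. Two assays in duplicate.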

[6] = molecular target: T2, Adenosine receptor A3 (Homo sapiens); assay: Binding affinity to human adenosine A3 receptor expressed in CHO cells assessed as enhancement of C1IB-MECA-induced displacement of [125I]AB-MECA from receptor at 10 uM after 120 mins relative to control
[7] = molecular target: T2, Adenosine receptor A3 (Homo sapiens); assay: Intrinsic activity at human adenosine A3 receptor expressed in CHO cells assessed as increase in C1IB-MECA-stimulated inhibition of forskolin-induced cAMP release at 10 uM by TR-FRET assay; format: functional, cell-based
How it was run: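 Forskolin-stimulated cAMP in CHOhA3 cells (~5000/well). Cl-IB-MECA concentration range given with or without 10 µM modulator in stimulation buffer (PBS, 5 mM Hepes pH 7.4, 0.1% BSA, 50 µM rolipram, 50 µM cilostamide), 15 min at room temperature. Forskolin 1 µM added, 30 min at room temperature. TR-FRET cAMP read-out. 100% = cAMP with 10 µM Cl-IB-MECA, 0% = forskolin alone. Three assays in duplicate.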

SMILES | Activity [1] [%] | Activity [2] [%] | Activity [3] [%] | Activity [4] [%] | Activity [5] [%] | Activity [6] [%] | Emax [7] [%]
O=C(Nc1cc(Nc2ccccc2)nc2ccccc12)c1ccccc1 | 64 | 46 | 75 | 76 | 77 | 100 | 
O=C(Nc1cc(Nc2ccccc2)nc2ccccc12)C1CCCCC1 | 17 | 21 | 5 | 26 | 70 | 210 | 
O=C(Nc1cc(Nc2ccc(Cl)c(Cl)c2)nc2ccccc12)C1CCCCC1 | 12 | 12 | -19 | 17 | 94 | 249 | 223
O=C(Nc1cc(Nc2ccccc2)nc2ccccc12)C1CCC1 | 76 | 73 | 79 | 66 | 79 | 119 | 
Cc1ccc(Nc2cc(NC(=O)C3CCCC3)c3ccccc3n2)cc1 | 52 | 27 | 35 | 63 | 115 | 165 | 
O=C(Nc1cc(Nc2ccc(Cl)c(Cl)c2)nc2ccccc12)c1ccccc1 | 23 | 11 | -20 | 37 | 102 | 112 | 
O=C(Nc1cc(Nc2ccccc2)nc2ccccc12)c1ccco1 | 73 | 92 | 95 | 60 | 68 | 100 | 
O=C(Nc1cc(NC2CCCC2)nc2ccccc12)C1CCCC1 | 80 | 42 | 72 | 14 | 107 | 114 | 
O=C(Nc1cc(Nc2ccc(Cl)c(Cl)c2)nc2ccccc12)C1CCCC1 | 17 | 26 | -74 | -50 | 125 | 169 | 
O=C(Nc1cc(Nc2ccccc2)nc2ccccc12)C1CCCC1 | 49 | 33 | 34 | 61 | 104 | 145 | 
O=C(Nc1cc(Nc2ccc(Cl)c(Cl)c2)nc2ccccc12)C1CCC1 | 22 | 41 | 38 | 51 | 72 | 149 | 
O=C(Nc1cc(Nc2ccc3c(c2)CCC3)nc2ccccc12)C1CCCC1 | 47 | 36 | 14 | 62 | 90 | 147 | 
O=C(Nc1cc(Nc2ccc3cn[nH]c3c2)nc2ccccc12)C1CCCC1 | 61 | 52 | 56 | 90 | 72 | 102 | 
O=C(Nc1cc(Nc2ccc(Cl)c(Cl)c2)nc2ccccc12)c1ccco1 | 11 | 15 | 10 | 13 | 69 | 96 | 
Cc1ccc(Nc2cc(NC(=O)C3CCCCC3)c3ccccc3n2)cc1 | 63 | -3 | -3 | 64 | 121 | 220 | 
O=C(Nc1cc(NCc2ccccc2)nc2ccccc12)C1CCCC1 | 34 | 34 | 49 | 28 | 77 | 107 | 
O=C(Nc1cc(Nc2ccc3c(c2)CCC3)nc2ccccc12)C1CCCCC1 | 20 | 10 | 19 | 42 | 118 | 217 | 
Clc1ccc(Nc2nc3ccccc3c3nc(C4CCCCC4)[nH]c23)cc1Cl | 39 | 3 | 16 | 41 | 120 | 229 | 286
COc1ccc(Nc2cc(NC(=O)C3CCCC3)c3ccccc3n2)cc1 | 24 | 9 | 19 | 35 | 94 | 134 | 
